Tests used:
[1] = tested on: HeLa; test: Cytostatic activity against thymidine-kinase deficient human HeLa cells […]; type: functional, cell-based
[2] = tested on: CCRF-CEM; test: Cytostatic activity against thymidine-kinase deficient human CEM cells after 72 hrs by cell counting; type: functional, cell-based
How it was run: (§1)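 Suspension leukemia cells in DMEM with 10% FBS, 10 mM Hepes and 1 mM sodium pyruvate at 37 °C under 5% CO2. Seeded at 60 000 cells/well with graded compound levels. Grown 48 h (L1210) or 72 h (CEM), then counted by Coulter counter. Mean ± SD of two to four independent experiments.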

[3] = Stability of the compound in potassium phosphate buffer at pH 7.4 assessed as E.coli thymidine phosphorylase-mediated release of 5-FU after 5 mins by [19F] NMR spectroscopy; type: ADME; settings: pH 7.4, 5 min
How it was run: (§2)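 Compound (6.0 mg) in methanol-d4 plus 300 mM potassium phosphate buffer pH 7.4. […] 19F NMR recorded at 5 min, 14 h and 72 h at 25 °C, with 5-FU identified by its signal near δF 169.50 ppm.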

[4] = tested on: L1210; test: Cytostatic activity against thymidine-kinase deficient mouse L1210 cells after 48 hrs by cell counting; type: functional, cell-based; settings: L1210, 48 h; how it was run: as §1
[5] = tested on: HeLa; test: Cytostatic activity against human HeLa cells […] by cell counting; type: functional, cell-based
[6] = Drug metabolism in Trizma buffer at pH 7.6 assessed as metabolite 5-Fluoro-2'-deoxyuridine-5'-O-[1-naphthyl(L-alaninyl)]phosphate formation at 3 mg measured every 7 mins over 14 hrs by [31P]NMR spectroscopy in presence of carboxypeptidase Y; type: physicochemical; settings: pH 7.6, 14 h
How it was run: (§3)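 Compound (3.0 mg) in acetone-d6 with Trizma buffer pH 7.6. A control 31P NMR spectrum (202 MHz) was taken at 25 °C, then defrosted carboxypeptidase Y (0.1 mg in Trizma) added. Spectra recorded every 7 min over 14 h at 25 °C to follow conversion to metabolites. Half-life was estimated from these spectra.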

[7] = tested on: CCRF-CEM; test: Cytostatic activity against human CEM/0 cells after 72 hrs by cell counting; type: functional, cell-based
How it was run: (§4)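 Suspension leukemia cells in DMEM with 10% FBS, 10 mM Hepes and 1 mM sodium pyruvate at 37 °C under 5% CO2. Seeded at 60 000 cells/well with graded compound levels. Grown 48 h (L1210) or 72 h (CEM), then counted by Coulter counter. […] Mean ± SD of two to four independent experiments.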

[8] = tested on: L1210; test: Ratio of IC50 for Mycoplasma hyorhinis-infected mouse L1210 cells to IC50 for mouse L1210/0 cells after 48 hrs by cell counting; type: functional
How it was run: (§5)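 Murine L1210/0 cells were compared with L1210/TK cells, selected for resistance to 5-bromo-2'-dUrd, and with L1210.Hyor cells, chronically infected with Mycoplasma hyorhinis. Cells were grown in DMEM with 10% FBS, 10 mM Hepes and 1 mM pyruvate at 37 °C and 5% CO2, then seeded at 60 000 cells/well with compound. They were Coulter-counted after 48 h. […] Mean of 2–4 experiments.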

[9] = Ratio of 5-FU IC50 to compound IC50 for mouse L1210/0 cells after 48 hrs by cell counting; type: functional
[10] = Drug metabolism in Trizma buffer at pH 7.6 assessed as metabolite 5-Fluoro-2'deoxyuridine 5'-O-[(L-Alaninyl)]phosphate formation at 3 mg measured after 45 mins by [31P]NMR spectroscopy in presence of carboxypeptidase Y; type: physicochemical; settings: pH 7.6, 0.75 h; how it was run: as §3
[11] = Cytostatic activity against mouse L1210/0 cells after 48 hrs by cell counting; type: functional, cell-based; settings: L1210/0, 48 h; how it was run: as §1
[12] = Half life in Trizma buffer at pH 7.6 at 3 mg by [31P]NMR spectroscopy in presence of carboxypeptidase Y; type: physicochemical; settings: yeast (Saccharomyces cerevisiae); how it was run: as §3
[13] = tested on: L1210; test: Cytostatic activity against Mycoplasma hyorhinis-infected mouse L1210 cells after 48 hrs by cell counting; type: functional, cell-based; settings: L1210, 48 h; how it was run: as §1
[14] = tested on: L1210; test: Ratio of IC50 for thymidine-kinase deficient mouse L1210 cells to IC50 for mouse L1210/0 cells after 48 hrs by cell counting; type: functional; how it was run: as §5
[15] = Stability of the compound in potassium phosphate buffer at pH 7.4 assessed as E.coli thymidine phosphorylase-mediated release of 5-FU after 14 to 72 hrs by [19F] NMR spectroscopy; type: ADME; how it was run: as §2
[16] = tested on: CCRF-CEM; test: Ratio of IC50 for human CEM cells expressing human ENT1 transporter in presence of NBMPR to IC50 for human CEM cells expressing human ENT1 transporter; type: functional
How it was run: (§6)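 Human T-lymphocyte CEM cells with (CEM/hEnt-1) or lacking (CEM/hEnt-0) the hENT1 transporter were seeded at 60 000 cells/well with graded compound concentrations. Transporter-inhibition runs added dipyridamole (10 μM) or NBMPR (10 μM) to CEM/hEnt-1 cells. […] Ratios are formed against untreated CEM/hEnt-1 IC50. Mean of 2–4 experiments.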

[17] = Hydrolytic stability in aqueous buffer at pH 1 at 2.6 mg measured every 12 mins over 14 hrs by [31P]NMR spectroscopy; type: physicochemical; settings: pH 1, 14 h
How it was run: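 Compound (2.6 mg) in methanol-d4 with pH 1 buffer made from equal parts 0.2 M HCl and 0.2 M KCl. 31P NMR at 37 °C, spectra recorded every 12 min over 14 h.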

[18] = tested on: CCRF-CEM; test: Cytostatic activity against human CEM cells expressing human ENT1 transporter after 72 hrs by cell counting; type: functional, cell-based; how it was run: as §4
[19] = tested on: CCRF-CEM; test: Cytostatic activity against human CEM cells expressing human ENT1 transporter after 72 hrs by cell counting in presence of NBMPR; type: functional, cell-based
How it was run: (§7)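 CEM/hEnt-1 cells with 10 μM dipyridamole or 10 μM NBMPR added alongside graded compound levels, in DMEM with 10% FBS, 10 mM Hepes and 1 mM sodium pyruvate at 37 °C under 5% CO2. Seeded at 60 000 cells/well, counted by Coulter counter after 3 days.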

[20] = tested on: CCRF-CEM; test: Cytostatic activity against ENT1 transporter-deficient human CEM cells after 72 hrs by cell counting; type: functional, cell-based; how it was run: as §4
[21] = tested on: CCRF-CEM; test: Ratio of IC50 for ENT1 transporter-deficient human CEM cells to IC50 for human CEM cells expressing human ENT1 transporter after 72 hrs by cell counting; type: functional; how it was run: as §6
[22] = tested on: CCRF-CEM; test: Cytostatic activity against human CEM cells expressing human ENT1 transporter after 72 hrs by cell counting in presence of dipyridamole; type: functional, cell-based; how it was run: as §7
[23] = tested on: CCRF-CEM; test: Ratio of IC50 for human CEM cells expressing human ENT1 transporter in presence of dipyridamole to IC50 for human CEM cells expressing human ENT1 transporter; type: functional; how it was run: as §6
[24] = Hydrolytic stability in aqueous buffer at pH 8 at 4.5 mg measured every 12 mins over 14 hrs by [31P]NMR spectroscopy; type: physicochemical; settings: pH 8, 14 h
How it was run: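 Compound (4.5 mg) in methanol-d4 with pH 8 buffer (0.1 M Na2HPO4 adjusted with 0.1 M HCl). In situ 31P NMR (202 MHz) at 37 °C, spectra recorded every 12 min over 14 h.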

[25] = tested on: L1210; test: Ratio of FUDR IC50 to compound IC50 for thymidine-kinase deficient mouse L1210 cells after 48 hrs by cell counting; type: functional
[26] = tested on: HeLa; test: Ratio of IC50 for thymidine-kinase deficient human HeLa cells to IC50 for human HeLa cells by cell counting
[27] = Drug metabolism in DMSO/D2O assessed as metabolite 5-Fluoro-2'-deoxyuridine-5'-O-[1-naphthyl(L-alaninyl)]phosphate formation at 5 mg measured after 6 hrs 45 mins by [31P]NMR spectroscopy in presence of human serum; type: ADME
How it was run: (§8)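 Compound (5.0 mg) dissolved in DMSO plus D2O and a control 31P NMR spectrum taken at 37 °C. Previously defrosted human serum then added. Spectra taken every 15 min over 14 h at 37 °C and processed by Lorentz-Gauss deconvolution. Parent and metabolite peaks were tracked by chemical shift.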

[28] = Drug metabolism in DMSO/D2O assessed as metabolite 5-Fluoro-2'deoxyuridine 5'-O-[(L-Alaninyl)]phosphate formation at 5 mg measured after 11 hrs 30 mins by [31P]NMR spectroscopy in presence of human serum; type: ADME; how it was run: as §8
[29] = Stability in DMSO/D2O assessed as parent compound at 5 mg measured after 13 hrs 30 mins by [31P]NMR spectroscopy in presence of human serum; type: ADME; settings: read-out: Stability; how it was run: as §8

Row | Structure (SMILES) | IC50 [1] [nM] | IC50 [2] [nM] | Stability [3] | IC50 [4] [nM] | IC50 [5] [nM] | IC50 [7] [nM] | Ratio IC50 [8] | IC50 [11] [nM] | IC50 [13] [nM] | Ratio IC50 [14] | IC50 [18] [nM] | IC50 [19] [nM] | IC50 [20] [nM] | also measured
1 | O=c1[nH]cc(F)c(=O)[nH]1 [FLUOROURACIL] | 230 | 12000 | Unstable | 320 |  |  |  |  |  |  |  |  |  | 
2 | CCCCCOC(=O)[C@H](C)NP(=O)(OC[C@H]1O[C@@H](n2cc(F)c(=O)[nH]c2=O)C[C@@H]1O)Oc1cccc2ccccc12 (mixture of isomers) | 440 | 280 |  | 130 | 29 | 15 | 2.9 | 2.1 | 6 | 40 |  |  |  | Drug metabolism [6]: Active; Ratio IC50 [9]: 100; Drug metabolism [10]: Active; half-life [12]: < 5 min
3 | C[C@H](NP(=O)(OC[C@H]1O[C@@H](n2cc(F)c(=O)[nH]c2=O)C[C@@H]1O)Oc1ccccc1)C(=O)OCc1ccccc1 (mixture of isomers) | 19000 | 22000 | Stable | 13000 | 130 | 180 | 5.8 | 26 | 150 |  | 130 | 720 | 1400 | Stability [15]: Stable; Ratio IC50 [16]: 2; Stability [17]: Stable; Ratio IC50 [21]: 7; IC50 [22]: 660 nM; Ratio IC50 [23]: 2; Stability [24]: Stable
4 | O=c1[nH]c(=O)n([C@H]2C[C@H](O)[C@@H](CO)O2)cc1F [FLOXURIDINE] |  |  | Unstable |  | 50 | 22 |  |  |  |  | 40 | 800 | 2500 | 
5 | C[C@H](NP(=O)(OC[C@H]1O[C@@H](n2cc(F)c(=O)[nH]c2=O)C[C@@H]1O)Oc1cccc2ccccc12)C(=O)OCc1ccccc1 (mixture of isomers) [FOSIFLOXURIDINE NAFALBENAMIDE] | 2500 | 310 |  | 45 | 65 | 68 | 2.27 | 11 | 25 | 5 | 50 | 260 | 600 | Ratio IC50 [16]: 2; Ratio IC50 [21]: 7; Ratio IC50 [9]: 30; IC50 [22]: 130 nM; Ratio IC50 [23]: 2
6 | C[C@H](NP(=O)(OC[C@H]1O[C@@H](n2cc(F)c(=O)[nH]c2=O)C[C@@H]1O)Oc1ccccc1)C(=O)OC1CCCCC1 (mixture of isomers) | 5900 | 1200 |  | 140 | 180 | 170 | 1.25 | 32 | 40 |  |  |  |  | Ratio IC50 [25]: 21
7 | COC(=O)[C@H](C)NP(=O)(OC[C@H]1O[C@@H](n2cc(F)c(=O)[nH]c2=O)C[C@@H]1O)Oc1ccccc1 (mixture of isomers) | 4700 | 35000 |  | 41000 | 280 | 700 | 22 | 40 | 870 | 2000 |  |  |  | Ratio IC50 [26]: 15
8 | CCOC(=O)[C@H](C)NP(=O)(OC[C@H]1O[C@@H](n2cc(F)c(=O)[nH]c2=O)C[C@@H]1O)Oc1cccc2ccccc12 (mixture of isomers) | 2800 | 1600 |  | 360 | 220 | 250 | 3.4 | 28 | 95 |  |  |  |  | Drug metabolism [27]: Active; Drug metabolism [28]: Active; remaining at 13.5 h [29]: 96%

— ChEMBL document CHEMBL2177092, “Phosphoramidate ProTides of the anticancer agent FUDR successfully deliver the preformed bioactive monophosphate in cells and confer advantage over the parent nucleoside” (J Med Chem, 2011)
